Measured values of several laboratories.
Compare with care: the assays were run in different laboratories.
Target: Serine/threonine-protein kinase PAK 4 (PAK4, Homo sapiens, UniProt O96013)

Compound | observed | mode | technique | concentration | notes | quantity | result
C=CC(=O)N1CCC[C@@H](n2nc(-c3ccc(Oc4ccccc4)cc3)c3c(N)ncnc32)C1 | enzyme activity | inhibitor |  | 1 µM |  | inhibition | 6%
N#Cc1ccc(NC(=O)Nc2ccccc2)cc1 | cell-free assay |  | competition with immobilised ligand | 25 µM |  | remaining binding | 85%
C[C@H]1CC[C@H](n2c3cnccc3c3cnc(Nc4ccc5c(n4)CCN(C(=O)CO)C5)nc32)CC1 | cell-free assay |  |  | 1 µM |  | remaining signal | 92%
CC#CC(=O)N1CCC[C@H]1c1nc(-c2ccc(C(=O)Nc3ccccn3)cc2)c2c(N)nccn12 | enzyme activity | inhibitor |  | 1 µM |  | inhibition | 0%
Cc1cc(O)c(-c2ccc([C@@H](C)CN(C)C)cc2)c2c1[nH]c(=O)c1sccc12 | cell-free assay | inhibitor |  | 0.1 µM | lysate | inhibition | -7.15%
COc1ccc2oc(-c3ccc4nc(N)oc4c3)c/c(=N\c3ccccc3NC(=O)CCN)c2c1 | binding |  |  | 1 µM |  | remaining binding | 104%
CC(C)S(=O)(=O)c1ccc2nccc(Nc3ccc4sc(C5CCCC5)nc4c3)c2c1 | enzyme activity | inhibitor |  | 1 µM |  | activity vs control | 104%
COc1ccc2[nH]c3c4[nH]c5ccc(OC)cc5c4c4c(c3c2c1)C(=O)NC4=O | binding |  |  | 1 µM |  | remaining binding | 90%
C1=C/COCc2cc(ccc2OCCN2CCCC2)Nc2nccc(n2)-c2cccc(c2)COC/1 | binding |  |  | 0.1 µM |  | remaining binding | 94%
CCCCC(=O)Nc1ccc(-c2ccc3ncn(CCC)c(=O)c3c2)cn1 | binding |  | competition with immobilised ligand | 0.5 µM |  | remaining binding | 98%
